ChEMBL document CHEMBL3297707, “Dual protonophore-chitinase inhibitors dramatically affect O. volvulus molting” (J Med Chem, 2014)
Activity calls are given as the source filed them. The rule behind the calls is not given here.

What was measured:
Chitinase [1] = target: T1, Chitinase (Onchocerca volvulus, UniProt Q25615); assay: Inhibition of Onchocerca volvulus L3 larvae chitinase using 20 uM 4-methylumbelliferyl-N,N',N''-beta-chitotrioside as substrate after 10 mins by microplate reader analysis
T1 sequence (Q25615 whole entry): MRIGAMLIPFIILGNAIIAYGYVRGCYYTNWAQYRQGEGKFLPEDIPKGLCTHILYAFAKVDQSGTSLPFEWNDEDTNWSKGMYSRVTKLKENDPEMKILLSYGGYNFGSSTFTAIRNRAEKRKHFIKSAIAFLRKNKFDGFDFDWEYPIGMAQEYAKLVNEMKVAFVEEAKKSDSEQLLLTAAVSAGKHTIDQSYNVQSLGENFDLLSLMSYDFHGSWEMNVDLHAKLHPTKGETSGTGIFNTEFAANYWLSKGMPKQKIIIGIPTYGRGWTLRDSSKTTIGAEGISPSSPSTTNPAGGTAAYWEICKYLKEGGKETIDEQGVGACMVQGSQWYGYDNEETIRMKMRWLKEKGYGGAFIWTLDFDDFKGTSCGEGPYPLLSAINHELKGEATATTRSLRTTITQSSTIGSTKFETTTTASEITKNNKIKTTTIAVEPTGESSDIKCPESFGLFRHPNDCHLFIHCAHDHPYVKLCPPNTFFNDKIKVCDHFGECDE

Brugia malayi = assay: Inhibition of Brugia malayi chitinase using 20 uM 4-methylumbelliferyl-N,N',N''-beta-chitotrioside as substrate at 10 uM after 10 mins by microplate reader analysis
HEK-293T [2] = assay: Protonophoric activity in human HEK293T/17 cells assessed as mitochondrial membrane depolarization at 50 uM for 30 mins by TMRE dye based flow cytometry; assay type: functional, cell-based
Outline: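 Trypsinized HEK 293T/17 cells at 1–2 × 10^6/mL in 10% FBS DMEM, exposed to 50 μM compound or DMSO for 30 min at 37 °C. TMRE (~450 nM final) added for 30 min in the dark at 37 °C. Cells washed with 0.2% BSA/PBS; membrane polarization read by flow cytometry on 1–2 × 10^6 cells per sample.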

Onchocerca volvulus [3] = assay: Antiparasitic activity against Onchocerca volvulus assessed as inhibition of L3 to L4 larval molting at 10 uM for 24 hrs measured until 6 days by using inverted microscopic analysis in presence of PBMC; assay type: functional, organism-based
Outline: (§1)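 O. volvulus L3 larvae pre-incubated with compound for 24 h, then complete medium (20% heat-inactivated FCS) and normal PBMCs added; molting assessed on day 6. Combination lines use a 1:1 mix with CCCP, each at the stated concentration. Percent molting taken over 10 wells, on average 5–10 larvae per well.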

[4] = target: T2, Chitinase (Onchocerca volvulus) (UniProt Q25615); assay: Inhibition of Onchocerca volvulus L3 larvae chitinase using 20 uM 4-methylumbelliferyl-N,N',N''-beta-chitotrioside as substrate at 10 uM after 10 mins by microplate reader analysis
T2 sequence (whole entry): T1 sequence (Q25615 whole entry)

Entamoeba histolytica = assay: Inhibition of Entamoeba histolytica chitinase using 20 uM 4-methylumbelliferyl-N,N',N''-beta-chitotrioside as substrate at 10 uM after 10 mins by microplate reader analysis
Onchocerca volvulus [5] = assay: Antiparasitic activity against Onchocerca volvulus assessed as inhibition of L3 to L4 larval molting at 1 uM for 24 hrs measured until 6 days by using inverted microscopic analysis in presence of PBMC; assay type: functional; outline: as §1
Caenorhabditis elegans [6] = assay: Drug accumulation in Caenorhabditis elegans at 10 uM after 6 hrs by LC-MS analysis; assay type: ADME, organism-based; settings: in vivo
Outline: (§2)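 Synchronized worms grown to late L4 on E. coli OP50 at 25 °C for 40 h, washed and suspended in M9 (~5–10 worms/μL). Compound added at 10 μM (~2 nmol/mg worm) for 6 or 12 h at rt. Worms washed with 0.1% SDS, then water, and lyophilized. Extracted in cold MeOH/MeCN (1:1) with internal standard and quantified by LC-TOF MS against calibration in blank worms. Mean ± sd, n = 3, nmol/mg worm.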

HEK-293T [7] = assay: Protonophoric activity in human HEK293T/17 cells assessed as mitochondrial membrane depolarization at 50 uM for 30 mins by TMRE dye based fluorescence spectrometry; assay type: functional, cell-based
Outline: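 HEK 293T/17 cells suspended at 1–2 × 10^6/mL in 10% FBS DMEM, given 50 μM compound or DMSO for 30 min at 37 °C, then stained with TMRE (~450 nM final) for 30 min in the dark at 37 °C. After washes in 0.2% BSA/PBS, fluorescence read on a plate reader (ex 549, em 575 nm). Mean ± sd, n = 3.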

HEK-293T [8] = assay: Cytotoxicity against human HEK293T/17 cells assessed as cell viability at 1 to 10 uM for 24 hrs by MTS assay; assay type: cell-based
Outline: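 HEK 293T/17 cells (2 × 10^4) plated and held 24 h at 37 °C, then treated at 1 and 10 μM final. MTS viability read at 0.5 and 24 h post-incubation.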

Caenorhabditis elegans [9] = assay: Drug accumulation in Caenorhabditis elegans at 10 uM after 12 hrs by LC-MS analysis; assay type: ADME, organism-based; settings: in vivo; outline: as §2
Plasmodium falciparum = assay: Inhibition of Plasmodium falciparum chitinase using 20 uM 4-methylumbelliferyl-N,N',N''-beta-chitotrioside as substrate at 10 uM after 10 mins by microplate reader analysis
Onchocerca volvulus [10] = assay: Antiparasitic activity against Onchocerca volvulus assessed as inhibition of L3 to L4 larval molting at 1 uM for 24 hrs measured until 6 days by using inverted microscopic analysis in presence of PBMC and 1 uM protonophore CCCP; assay type: functional, organism-based; outline: as §1
Onchocerca volvulus [11] = assay: Antiparasitic activity against Onchocerca volvulus assessed as inhibition of L3 to L4 larval molting at 100 uM for 24 hrs measured until 6 days by using inverted microscopic analysis in presence of PBMC; assay type: functional, organism-based; outline: as §1
Onchocerca volvulus [12] = assay: Antiparasitic activity against Onchocerca volvulus assessed as inhibition of L3 to L4 larval molting at 2.5 uM for 24 hrs measured until 6 days by using inverted microscopic analysis in presence of PBMC and 2.5 uM protonophore CCCP; assay type: functional, organism-based; outline: as §1
Onchocerca volvulus [13] = assay: Antiparasitic activity against Onchocerca volvulus assessed as inhibition of L3 to L4 larval molting at 0.5 uM for 24 hrs measured until 6 days by using inverted microscopic analysis in presence of PBMC and 0.5 uM protonophore CCCP; assay type: functional, organism-based; outline: as §1
Caenorhabditis elegans [14] = assay: Toxicity in Caenorhabditis elegans; assay type: organism-based; settings: in vivo
Caenorhabditis elegans [15] = assay: Drug metabolism in Caenorhabditis elegans assessed as 3-iodo closantel formation after 12 hrs by LC/MS analysis; assay type: ADME, organism-based; settings: in vivo
Caenorhabditis elegans [16] = assay: Drug metabolism in Caenorhabditis elegans assessed as glycosylated metabolite formation after 12 hrs by LC/MS analysis; assay type: ADME, organism-based; settings: in vivo
Caenorhabditis elegans [17] = assay: Drug metabolism in Caenorhabditis elegans assessed as 5-iodo closantel formation after 12 hrs by LC/MS analysis; assay type: ADME, organism-based; settings: in vivo
Caenorhabditis elegans [18] = assay: Drug metabolism in Caenorhabditis elegans assessed as sulfated metabolite formation after 12 hrs by LC/MS analysis; assay type: ADME, organism-based; settings: in vivo
Caenorhabditis elegans [19] = assay: Drug metabolism in Caenorhabditis elegans assessed as glucordinated metabolite formation after 12 hrs by LC/MS analysis; assay type: ADME, organism-based; settings: in vivo
Chitinase [20] = target: T1, Chitinase; assay: Competitive inhibition of Onchocerca volvulus L3 larvae chitinase using 20 uM 4-methylumbelliferyl-N,N',N''-beta-chitotrioside as substrate after 10 mins by microplate reader analysis

SMILES	IC50 (Chitinase [1])	Activity (HEK-293T [2])	inhibition (Onchocerca volvulus [3])	Drug uptake (Caenorhabditis elegans [6])	Activity (HEK-293T [7])	also measured
O=C(Nc1ccc(Oc2ccc(Cl)cc2)cc1)c1cc(I)cc(I)c1O	0.7 µM	Active	Active	Active	Active	inhibition (Brugia malayi): inactive; inhibition [4]: Active; inhibition (Entamoeba histolytica): inactive; inhibition at 1 µM (Onchocerca volvulus [5]): 84%; Activity (HEK-293T [8]): Non-toxic
O=C(Nc1ccc(Oc2ccccc2)cc1)c1cc(I)cc(I)c1O	1.98 µM	Active			Active	
Cc1ccc(-c2ccc(NC(=O)c3cc(I)cc(I)c3O)cc2)cc1	0.99 µM					
O=C(Nc1ccc2ccccc2c1)c1cc(I)cc(I)c1O	0.94 µM	Active	Active	Active	Active	inhibition at 1 µM (Onchocerca volvulus [5]): 84%; Drug uptake (Caenorhabditis elegans [9]): 1.13 nmol/mg; Activity (HEK-293T [8]): Non-toxic
COc1c(I)cc(I)cc1C(=O)Nc1ccc(Oc2ccccc2)cc1	1.28 µM	inactive			inactive	
O=C(Nc1ccc(Oc2ccc(F)cc2)cc1)c1cc(I)cc(I)c1O	1.57 µM					
CN(C(=O)c1cc(I)cc(I)c1O)c1ccc(Oc2ccccc2)cc1	1.81 µM					
O=C(Nc1ccc(Oc2ccccc2)cc1)c1cc(I)cc(I)c1	1.06 µM	inactive			inactive	
COc1c(I)cc(I)cc1C(=O)O			inactive			
O=C(Nc1ccc(-c2ccc(Cl)cc2)cc1)c1cc(I)cc(I)c1O	0.37 µM			Active		inhibition (Plasmodium falciparum): inactive; inhibition (Brugia malayi): inactive; inhibition [4]: Active; inhibition (Entamoeba histolytica): inactive
COc1c(I)cc(I)cc1C(=O)N(C)c1ccc(Oc2ccccc2)cc1	3.71 µM	inactive			inactive	
COc1c(I)cc(I)cc1C(=O)Nc1ccc(Oc2ccc(Cl)cc2)cc1	0.6 µM	inactive	Active	Active	inactive	inhibition (Onchocerca volvulus [10]): inactive; inhibition (Plasmodium falciparum): inactive; inhibition (Brugia malayi): inactive; inhibition [4]: Active; inhibition (Onchocerca volvulus [11]): Active; inhibition (Entamoeba histolytica): inactive; inhibition (Onchocerca volvulus [5]): inactive; inhibition (Onchocerca volvulus [12]): Active; inhibition (Onchocerca volvulus [13]): inactive
O=C(Nc1ccc(Oc2ccccc2Cl)cc1)c1cc(I)cc(I)c1O	1.2 µM					
COc1c(I)cc(I)cc1C(=O)Nc1ccc2ccccc2c1	0.89 µM	inactive	Active	Active	inactive	inhibition (Onchocerca volvulus [5]): inactive; Drug uptake (Caenorhabditis elegans [9]): 1.28 nmol/mg
Cc1cc(C(C#N)c2ccc(Cl)cc2)c(Cl)cc1NC(=O)c1cc(I)cc(I)c1O (stereo not given) [CLOSANTEL]		Active		Active	Active	Activity (Caenorhabditis elegans [14]): Non-toxic; Drug metabolism (Caenorhabditis elegans [15]): metabolite_detected; Drug metabolism (Caenorhabditis elegans [16]): metabolite_notdetected; Drug metabolism (Caenorhabditis elegans [17]): metabolite_detected; Drug metabolism (Caenorhabditis elegans [18]): metabolite_notdetected; Drug metabolism (Caenorhabditis elegans [19]): metabolite_notdetected
N#CC(C#N)=NNc1cccc(Cl)c1 [CARBONYL CYANIDE M-CHLOROPHENYLHYDRAZONE]			Active	Active		
O=C(Nc1ccc(Oc2cccc(Cl)c2)cc1)c1cc(I)cc(I)c1O	1.74 µM					
Cc1ccc(Oc2ccc(NC(=O)c3cc(I)cc(I)c3O)cc2)cc1	1.11 µM					
O=C(Nc1ccc(Oc2ccc(Cl)cc2)cc1)c1cc(I)cc(I)c1	0.87 µM	inactive		Active	inactive	
O=C(Nc1ccc(-c2ccccc2)cc1)c1cc(I)cc(I)c1O	0.47 µM			Active		inhibition (Plasmodium falciparum): inactive; inhibition (Brugia malayi): inactive; inhibition [4]: Active; inhibition (Entamoeba histolytica): inactive
O=C(Nc1ccc(Oc2ccc(Cl)cc2)c(Cl)c1)c1cc(I)cc(I)c1O [RAFOXANIDE]	0.34 µM	Active	Active	1.55 nmol/mg	Active	Ki (Chitinase [20]): 0.13 µM; inhibition (Brugia malayi): inactive; inhibition [4]: Active; inhibition (Entamoeba histolytica): inactive; inhibition at 1 µM (Onchocerca volvulus [5]): 84%; Drug uptake (Caenorhabditis elegans [9]): 1.73 nmol/mg; Activity (HEK-293T [8]): Non-toxic
O=C(Nc1ccc2ccccc2c1)c1cc(I)cc(I)c1	1.29 µM	inactive			inactive	
